Source: ChEMBL document CHEMBL4152188, “Design, synthesis and biological evaluation of C(4) substituted monobactams as antibacterial agents against multidrug-resistant Gram-negative bacteria” (Eur J Med Chem, 2018)
In brackets after ≈: the same amount, converted by molar mass. Values belong to the compound of their own block, whether it stands above or below them.

Columns and labels:
Type in all cases: functional
[1] = tested on: Klebsiella pneumoniae; assay: Antibacterial activity against KPC-2 producing Klebsiella pneumoniae isolate 209735 after 18 hrs in presence of BPL by CLSI broth microdilution method; conditions: isolate 209735, 18 h
In short: (§1)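 CLSI broth microdilution against clinical isolates (ESBL E. coli, KPC-2 MDR K. pneumoniae, IMP-4 MDR P. aeruginosa; five per species). Iron limitation: Mueller-Hinton broth supplemented with 16 mg/liter 2,2'-bipyridyl to complex iron and induce iron uptake systems. Read-out: MIC.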

[2] = tested on: Klebsiella pneumoniae; assay: Antibacterial activity against KPC-2 producing Klebsiella pneumoniae isolate 212232 after 18 hrs by CLSI broth microdilution method; conditions: isolate 212232, 18 h
[3] = tested on: Klebsiella pneumoniae; assay: Antibacterial activity against KPC-2 producing Klebsiella pneumoniae isolate 212423 after 18 hrs by CLSI broth microdilution method; conditions: isolate 212423, 18 h
[4] = tested on: Pseudomonas aeruginosa; assay: Antibacterial activity against IMP-4 producing Pseudomonas aeruginosa isolate 207272 after 18 hrs in presence of BPL by CLSI broth microdilution method; conditions: isolate 207272, 18 h; in short: as §1
[5] = tested on: Klebsiella pneumoniae; assay: Antibacterial activity against KPC-2 producing Klebsiella pneumoniae isolate 212229 after 18 hrs in presence of BPL by CLSI broth microdilution method; conditions: isolate 212229, 18 h; in short: as §1
[6] = tested on: Escherichia coli; assay: Antibacterial activity against extended-spectrum beta-lactamase producing Escherichia coli isolate 208687 after 18 hrs in presence of BPL by CLSI broth microdilution method; conditions: isolate 208687, 18 h; in short: as §1
[7] = tested on: Klebsiella pneumoniae; assay: Antibacterial activity against KPC-2 producing Klebsiella pneumoniae isolate 209632 after 18 hrs by CLSI broth microdilution method; conditions: isolate 209632, 18 h
[8] = tested on: Escherichia coli; assay: Selectivity index, ratio of MIC for against extended-spectrum beta-lactamase producing Escherichia coli isolate 208687 to MIC for extended-spectrum beta-lactamase producing Escherichia coli isolate 208687 in presence of BPL
[9] = tested on: Klebsiella pneumoniae; assay: Antibacterial activity against KPC-2 producing Klebsiella pneumoniae isolate 212229 after 18 hrs by CLSI broth microdilution method; conditions: isolate 212229, 18 h
[10] = tested on: Escherichia coli; assay: Antibacterial activity against extended-spectrum beta-lactamase producing Escherichia coli isolate 106342 after 18 hrs in presence of BPL by CLSI broth microdilution method; conditions: isolate 106342, 18 h; in short: as §1
[11] = tested on: Klebsiella pneumoniae; assay: Antibacterial activity against KPC-2 producing Klebsiella pneumoniae isolate 212232 after 18 hrs in presence of BPL by CLSI broth microdilution method; conditions: isolate 212232, 18 h; in short: as §1
[12] = tested on: Pseudomonas aeruginosa; assay: Selectivity index, ratio of MIC for against IMP-4 producing Pseudomonas aeruginosa isolate 207272 to MIC for against IMP-4 producing Pseudomonas aeruginosa isolate 207272 in presence of BPL
[13] = tested on: Pseudomonas aeruginosa; assay: Antibacterial activity against IMP-4 producing Pseudomonas aeruginosa isolate 209471 after 18 hrs in presence of BPL by CLSI broth microdilution method; conditions: isolate 209471, 18 h; in short: as §1
[14] = tested on: Klebsiella pneumoniae; assay: Selectivity index, ratio of MIC for against KPC-2 producing Klebsiella pneumoniae isolate 209632 to MIC for against KPC-2 producing Klebsiella pneumoniae isolate 209632 in presence of BPL
[15] = tested on: Pseudomonas aeruginosa; assay: Antibacterial activity against IMP-4 producing Pseudomonas aeruginosa isolate 212886 after 18 hrs by CLSI broth microdilution method; conditions: isolate 212886, 18 h
[16] = tested on: Escherichia coli; assay: Selectivity index, ratio of MIC for against extended-spectrum beta-lactamase producing Escherichia coli isolate 209285 to MIC for extended-spectrum beta-lactamase producing Escherichia coli isolate 209285 in presence of BPL
[17] = tested on: Escherichia coli; assay: Antibacterial activity against extended-spectrum beta-lactamase producing Escherichia coli isolate 106342 after 18 hrs by CLSI broth microdilution method; conditions: isolate 106342, 18 h
[18] = tested on: Escherichia coli; assay: Selectivity index, ratio of MIC for against Escherichia coli isolate 210737 to MIC for Escherichia coli isolate 210737 in presence of BPL
[19] = tested on: Klebsiella pneumoniae; assay: Selectivity index, ratio of MIC for against KPC-2 producing Klebsiella pneumoniae isolate 212232 to MIC for against KPC-2 producing Klebsiella pneumoniae isolate 212232 in presence of BPL
[20] = tested on: Pseudomonas aeruginosa; assay: Antibacterial activity against IMP-4 producing Pseudomonas aeruginosa isolate 212886 after 18 hrs in presence of BPL by CLSI broth microdilution method; conditions: isolate 212886, 18 h; in short: as §1
[21] = tested on: Escherichia coli; assay: Antibacterial activity against extended-spectrum beta-lactamase producing Escherichia coli isolate 209285 after 18 hrs in presence of BPL by CLSI broth microdilution method; conditions: isolate 209285, 18 h; in short: as §1
[22] = tested on: Klebsiella pneumoniae; assay: Selectivity index, ratio of MIC for against KPC-2 producing Klebsiella pneumoniae isolate 212229 to MIC for against KPC-2 producing Klebsiella pneumoniae isolate 212229 in presence of BPL
[23] = tested on: Klebsiella pneumoniae; assay: Antibacterial activity against KPC-2 producing Klebsiella pneumoniae isolate 209735 after 18 hrs by CLSI broth microdilution method; conditions: isolate 209735, 18 h
[24] = tested on: Escherichia coli; assay: Antibacterial activity against Escherichia coli isolate 210737 after 18 hrs by CLSI broth microdilution method; conditions: isolate 210737, 18 h
[25] = tested on: Klebsiella pneumoniae; assay: Antibacterial activity against KPC-2 producing Klebsiella pneumoniae isolate 209632 after 18 hrs in presence of BPL by CLSI broth microdilution method; conditions: isolate 209632, 18 h; in short: as §1
[26] = tested on: Pseudomonas aeruginosa; assay: Antibacterial activity against IMP-4 producing Pseudomonas aeruginosa isolate 208247 after 18 hrs by CLSI broth microdilution method; conditions: isolate 208247, 18 h
[27] = tested on: Pseudomonas aeruginosa; assay: Selectivity index, ratio of MIC for against IMP-4 producing Pseudomonas aeruginosa isolate 212886 to MIC for against IMP-4 producing Pseudomonas aeruginosa isolate 212886 in presence of BPL
[28] = tested on: Escherichia coli; assay: Selectivity index, ratio of MIC for against extended-spectrum beta-lactamase producing Escherichia coli isolate 106342 to MIC for extended-spectrum beta-lactamase producing Escherichia coli isolate 106342 in presence of BPL
[29] = tested on: Klebsiella pneumoniae; assay: Selectivity index, ratio of MIC for against KPC-2 producing Klebsiella pneumoniae isolate 212423 to MIC for against KPC-2 producing Klebsiella pneumoniae isolate 212423 in presence of BPL
[30] = tested on: Pseudomonas aeruginosa; assay: Selectivity index, ratio of MIC for against IMP-4 producing Pseudomonas aeruginosa isolate 209471 to MIC for against IMP-4 producing Pseudomonas aeruginosa isolate 209471 in presence of BPL
[31] = tested on: Escherichia coli; assay: Antibacterial activity against extended-spectrum beta-lactamase producing Escherichia coli isolate 212648 after 18 hrs by CLSI broth microdilution method; conditions: isolate 212648, 18 h
[32] = tested on: Pseudomonas aeruginosa; assay: Antibacterial activity against IMP-4 producing Pseudomonas aeruginosa isolate 207272 after 18 hrs by CLSI broth microdilution method; conditions: isolate 207272, 18 h
[33] = tested on: Klebsiella pneumoniae; assay: Selectivity index, ratio of MIC for against KPC-2 producing Klebsiella pneumoniae isolate 209735 to MIC for against KPC-2 producing Klebsiella pneumoniae isolate 209735 in presence of BPL
[34] = tested on: Klebsiella pneumoniae; assay: Antibacterial activity against KPC-2 producing Klebsiella pneumoniae isolate 212423 after 18 hrs in presence of BPL by CLSI broth microdilution method; conditions: isolate 212423, 18 h; in short: as §1
[35] = tested on: Escherichia coli; assay: Antibacterial activity against Escherichia coli isolate 210737 after 18 hrs in presence of BPL by CLSI broth microdilution method; conditions: isolate 210737, 18 h; in short: as §1
[36] = tested on: Escherichia coli; assay: Selectivity index, ratio of MIC for against extended-spectrum beta-lactamase producing Escherichia coli isolate 212648 to MIC for extended-spectrum beta-lactamase producing Escherichia coli isolate 212648 in presence of BPL
[37] = tested on: Pseudomonas aeruginosa; assay: Selectivity index, ratio of MIC for against IMP-4 producing Pseudomonas aeruginosa isolate 208247 to MIC for against IMP-4 producing Pseudomonas aeruginosa isolate 208247 in presence of BPL
[38] = tested on: Pseudomonas aeruginosa; assay: Selectivity index, ratio of MIC for against IMP-4 producing Pseudomonas aeruginosa isolate 209321 to MIC for against IMP-4 producing Pseudomonas aeruginosa isolate 209321 in presence of BPL
[39] = tested on: Pseudomonas aeruginosa; assay: Antibacterial activity against IMP-4 producing Pseudomonas aeruginosa isolate 208247 after 18 hrs in presence of BPL by CLSI broth microdilution method; conditions: isolate 208247, 18 h; in short: as §1
[40] = tested on: Pseudomonas aeruginosa; assay: Antibacterial activity against IMP-4 producing Pseudomonas aeruginosa isolate 209321 after 18 hrs in presence of BPL by CLSI broth microdilution method; conditions: isolate 209321, 18 h; in short: as §1
[41] = tested on: Pseudomonas aeruginosa; assay: Antibacterial activity against IMP-4 producing Pseudomonas aeruginosa isolate 209321 after 18 hrs by CLSI broth microdilution method; conditions: isolate 209321, 18 h
[42] = tested on: Escherichia coli; assay: Antibacterial activity against extended-spectrum beta-lactamase producing Escherichia coli isolate 209285 after 18 hrs by CLSI broth microdilution method; conditions: isolate 209285, 18 h
[43] = tested on: Pseudomonas aeruginosa; assay: Antibacterial activity against IMP-4 producing Pseudomonas aeruginosa isolate 209471 after 18 hrs by CLSI broth microdilution method; conditions: isolate 209471, 18 h
[44] = tested on: Escherichia coli; assay: Antibacterial activity against extended-spectrum beta-lactamase producing Escherichia coli isolate 212648 after 18 hrs in presence of BPL by CLSI broth microdilution method; conditions: isolate 212648, 18 h; in short: as §1
[45] = tested on: Escherichia coli; assay: Antibacterial activity against extended-spectrum beta-lactamase producing Escherichia coli isolate 208687 after 18 hrs by CLSI broth microdilution method; conditions: isolate 208687, 18 h

MIC [1]: 1 µg/mL
MIC [2]: 4 µg/mL (≈ 7.01 µM)
MIC [3]: 2 µg/mL (≈ 3.51 µM)
MIC [4]: 16 µg/mL
MIC [5]: 1 µg/mL
MIC [6]: 0.5 µg/mL
MIC [7]: 8 µg/mL (≈ 14 µM)
MIC [9]: 4 µg/mL (≈ 7.01 µM)
MIC [10]: 0.5 µg/mL
MIC [11]: 1 µg/mL
MIC [13]: 16 µg/mL
MIC [15]: 16 µg/mL (≈ 28 µM)
MIC [17]: 2 µg/mL (≈ 3.51 µM)
MIC [20]: 16 µg/mL
MIC [21]: 0.5 µg/mL
MIC [23]: 4 µg/mL (≈ 7.01 µM)
MIC [24]: 0.5 µg/mL (≈ 0.876 µM)
MIC [25]: 1 µg/mL
MIC [26]: 16 µg/mL (≈ 28 µM)
MIC [31]: 4 µg/mL (≈ 7.01 µM)
MIC [32]: 16 µg/mL (≈ 28 µM)
MIC [34]: 1 µg/mL
MIC [35]: 0.25 µg/mL
MIC [39]: 8 µg/mL
MIC [40]: 16 µg/mL
MIC [41]: 16 µg/mL (≈ 28 µM)
MIC [42]: 1 µg/mL (≈ 1.75 µM)
MIC [43]: 32 µg/mL (≈ 56.1 µM)
MIC [44]: 1 µg/mL
MIC [45]: 1 µg/mL (≈ 1.75 µM)
SMILES: CC(C)C(O/N=C(\C(=O)NC1C(=O)N(S(=O)(=O)O)C12CCCC2)c1csc(N)n1)c1cc(=O)c(O)cn1O (stereo not given)
Selectivity Index [8]: 2
Selectivity Index [12]: 1
Selectivity Index [14]: 8
Selectivity Index [16]: 2
Selectivity Index [18]: 2
Selectivity Index [19]: 4
Selectivity Index [22]: 4
Selectivity Index [27]: 1
Selectivity Index [28]: 4
Selectivity Index [29]: 2
Selectivity Index [30]: 2
Selectivity Index [33]: 4
Selectivity Index [36]: 4
Selectivity Index [37]: 2
Selectivity Index [38]: 1

MIC [1]: 16 µg/mL
MIC [2]: 16 µg/mL (≈ 29.3 µM)
MIC [3]: 8 µg/mL (≈ 14.6 µM)
MIC [4]: > 64 µg/mL
MIC [5]: 4 µg/mL
MIC [6]: 32 µg/mL
MIC [7]: 8 µg/mL (≈ 14.6 µM)
MIC [9]: 8 µg/mL (≈ 14.6 µM)
MIC [10]: 64 µg/mL
MIC [11]: 2 µg/mL
MIC [13]: > 64 µg/mL
MIC [15]: > 64 µg/mL
MIC [17]: 64 µg/mL (≈ 117 µM)
MIC [20]: 16 µg/mL
MIC [21]: 32 µg/mL
MIC [23]: 16 µg/mL (≈ 29.3 µM)
MIC [24]: > 64 µg/mL
MIC [25]: 2 µg/mL
MIC [26]: > 64 µg/mL
MIC [31]: 64 µg/mL (≈ 117 µM)
MIC [32]: > 64 µg/mL
MIC [34]: 8 µg/mL
MIC [35]: > 64 µg/mL
MIC [39]: > 64 µg/mL
MIC [40]: 64 µg/mL
MIC [41]: 64 µg/mL (≈ 117 µM)
MIC [42]: 64 µg/mL (≈ 117 µM)
MIC [43]: > 64 µg/mL
MIC [44]: 64 µg/mL
MIC [45]: 64 µg/mL (≈ 117 µM)
SMILES: CC(C)C(O/N=C(\C(=O)N[C@@H]1C(=O)N(S(=O)(=O)O)[C@@H]1CO)c1csc(N)n1)c1cc(=O)c(O)cn1O (stereo not given in full)
Selectivity Index [8]: 2
Selectivity Index [12]: 1 - 4
Selectivity Index [14]: 4
Selectivity Index [16]: 2
Selectivity Index [18]: 1 - 2
Selectivity Index [19]: 8
Selectivity Index [22]: 2
Selectivity Index [27]: >4
Selectivity Index [28]: 1
Selectivity Index [29]: 1
Selectivity Index [30]: 1 - 4
Selectivity Index [33]: 1
Selectivity Index [36]: 1
Selectivity Index [37]: 1 - 4
Selectivity Index [38]: 1
